In test [1] the test system is Rattus norvegicus. The test is described as follows: Effect on in vivo accumulation of DOPA was measured in rat limbic system at 2.2 (umol/kg) dose. The class given is functional. A digest of the protocol:
(§1)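 Rats not pretreated with reserpine received test drug (hydrochloride or hydrobromide salt) sc in the neck region 60 min before death. NSD 1015 decarboxylase inhibitor (100 mg/kg, i.e., 573 μmol/kg, ip) was given 30 min before decapitation. Brain was dissected on ice. Tissue was homogenized in 0.1 M perchloric acid with α-methyl-DOPA internal standard. Analytes were quantified by ion-pair reversed-phase HPLC-electrochemical detection. Values are means ± SEM, n = 3-7 per treated group.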

Test [2] relates to Rattus norvegicus. The test is described as follows: Effect on in vivo accumulation of dopamine(DA) was measured in rat limbic system at 22(Micromol/kg) dose. The class given is functional. A digest of the protocol:
(§2)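 Non-reserpinized rats got the test drug sc in the neck (5 mL/kg) 60 min before death, and NSD 1015 (573 µmol/kg ip) 30 min before death. After decapitation, the limbic system was dissected on ice, frozen and homogenized in 0.1 M perchloric acid with α-methyl-DOPA internal standard. DA was measured by ion-pair reversed-phase HPLC with electrochemical detection. Data are mean ± SEM (controls n=17-19, treated 3-7), analysed by ANOVA/Dunnett.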

The subject of test [3] is Rattus norvegicus. The test can be described thus: Effect on in vivo accumulation of DOPA was measured in rat limbic system at 22(Micromol/kg) dose. Type of test: functional. In short, it runs like this:
as §1

The subject of test [4] is Rattus norvegicus. The test is described as follows: Effect on in vivo accumulation of 5-HTP was measured in rat corpus striatum at 22(umol/kg) dose. The class given is functional. A digest of the protocol: as §1
For test [5], the system named is Rattus norvegicus. The test is described as follows: Effect on in vivo accumulation of 5-HTP was measured in rat corpus striatum at 2.2 (umol/kg) dose. The class given is functional. In short, it runs like this:
as §1

Test [6] concerns the target T1, 5-hydroxytryptamine receptor 1A (Rattus norvegicus, UniProt P19327).
T1 sequence (P19327 whole entry): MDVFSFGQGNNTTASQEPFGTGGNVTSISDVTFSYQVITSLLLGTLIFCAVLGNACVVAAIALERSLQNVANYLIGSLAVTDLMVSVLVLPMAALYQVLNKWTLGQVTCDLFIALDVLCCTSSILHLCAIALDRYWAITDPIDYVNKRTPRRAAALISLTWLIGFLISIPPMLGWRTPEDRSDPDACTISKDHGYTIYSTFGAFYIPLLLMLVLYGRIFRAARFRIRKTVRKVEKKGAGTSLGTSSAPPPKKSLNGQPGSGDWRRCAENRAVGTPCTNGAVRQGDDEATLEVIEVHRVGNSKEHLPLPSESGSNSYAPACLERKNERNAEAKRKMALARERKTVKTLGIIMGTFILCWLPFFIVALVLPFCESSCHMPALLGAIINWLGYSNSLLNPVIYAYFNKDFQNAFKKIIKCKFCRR
The test is described as follows: Inhibitory activity tested in vitro at 5-hydroxytryptamine 1A receptor binding site in rat. In short, it runs like this: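 Competition binding used rat brain membranes washed in 50 mM Tris-HCl pH 7.4, preincubated 10 min at 37 °C to remove 5-HT, and used at 10 mg wet tissue/mL. Assay: 1 nM [3H]-8-OH-DPAT, 3 mM CaCl2, 100 µM pargyline, 15 min at 37 °C, then filtration on PEI-treated filters. Nonspecific binding was set with 10 µM 5-HT. IC50 came from four-parameter logistic regression, mean ± SEM of N experiments.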

Test [7] deals with Rattus norvegicus. The test is described as follows: Effect on in vivo accumulation of DOPA was measured in rat corpus striatum at 22(Micromol/kg) dose. Type of test: functional. A digest of the protocol: as §1
In test [8] the test system is Rattus norvegicus. The test is described as follows: Effect on in vivo accumulation of DOPA was measured in rat corpus striatum at 2.2 (umol/kg) dose. The class given is functional. A digest of the protocol: as §1
For test [9], the system named is Rattus norvegicus. The test is described as follows: Effect on in vivo accumulation of dopamine(DA) was measured in rat limbic system at 2.2 (umol/kg) dose. Type of test: functional. A digest of the protocol:
as §2

Test [10] concerns Rattus norvegicus. The test can be described thus: Effect on in vivo accumulation of 5-HTP was measured in rat limbic system at 22(Micromol/kg) dose. Type of test: functional. In short, it runs like this:
as §1

The subject of test [11] is Rattus norvegicus. The test is described as follows: Effect on in vivo accumulation of […] was measured in rat corpus striatum at 2.2 (umol/kg) dose. The class given is functional. In short, it runs like this:
as §1

In test [12] the test system is Rattus norvegicus. The test can be described thus: Effect on in vivo accumulation of […] was measured in rat corpus striatum at 22(Micromol/kg) dose. Type of test: functional. In short, it runs like this:
as §1

Test [13] relates to Rattus norvegicus. The test can be described thus: Effect on in vivo accumulation of 5-HTP was measured in rat limbic system at 2.2 (umol/kg) dose. Type of test: functional. In short, it runs like this: as §1
Test [14] concerns Rattus norvegicus. The test is described as follows: Effect on in vivo accumulation of […] was measured in rat corpus striatum at 43(Micromol/kg) dose. Type of test: functional. A digest of the protocol: as §1
For test [15], the system named is Rattus norvegicus. The test can be described thus: Effect on in vivo accumulation of 5-HTP was measured in rat corpus striatum at 43(umol/kg) dose. Type of test: functional. A digest of the protocol: as §1
For test [16], the system named is Rattus norvegicus. The test can be described thus: Effect on in vivo accumulation of 5-HTP was measured in rat limbic system at 43(Micromol/kg) dose. The class given is functional. In short, it runs like this: as §1
For test [17], the system named is Rattus norvegicus. The test is described as follows: Effect on in vivo accumulation of DOPA was measured in rat limbic system at 43(Micromol/kg) dose. Type of test: functional. In short, it runs like this: as §1
The subject of test [18] is Rattus norvegicus. The test can be described thus: Effect on in vivo accumulation of dopamine(DA) was measured in rat limbic system at 43(Micromol/kg) dose. The class given is functional. In short, it runs like this:
as §2

Test [19] concerns Rattus norvegicus. The test is described as follows: Effect on in vivo accumulation of DOPA was measured in rat corpus striatum at 43(Micromol/kg) dose. The class given is functional. A digest of the protocol: as §1
Test [20] relates to Rattus norvegicus. The test can be described thus: Effect on in vivo accumulation of 5-HTP was measured in rat limbic system at 50(Micromol/kg) dose. Type of test: functional. A digest of the protocol: as §1
For test [21], the system named is Rattus norvegicus. The test can be described thus: Effect on in vivo accumulation of […] was measured in rat corpus striatum at 25(Micromol/kg) dose. Type of test: functional. A digest of the protocol: as §1
Test [22] deals with Rattus norvegicus. The test can be described thus: Effect on in vivo accumulation of DOPA was measured in rat limbic system at 25(Micromol/kg) dose. Type of test: functional. A digest of the protocol:
as §1

Test [23] concerns Rattus norvegicus. The test can be described thus: Effect on in vivo accumulation of DOPA was measured in rat limbic system at 2.5 (umol/kg) dose. Type of test: functional. In short, it runs like this: as §1
The test system of test [24] is Rattus norvegicus. The test is described as follows: Effect on in vivo accumulation of 5-HTP was measured in rat corpus striatum at 50(umol/kg) dose. Type of test: functional. In short, it runs like this: as §1
Test [25] deals with Rattus norvegicus. The test is described as follows: Effect on in vivo accumulation of dopamine(DA) was measured in rat limbic system at 2.5 (umol/kg) dose. Type of test: functional. A digest of the protocol: as §2
For test [26], the system named is Rattus norvegicus. The test can be described thus: Effect on in vivo accumulation of 5-HTP was measured in rat corpus striatum at 25 (umol/kg) dose. The class given is functional. A digest of the protocol: as §1
In test [27] the test system is Rattus norvegicus. The test is described as follows: Effect on in vivo accumulation of DOPA was measured in rat corpus striatum at 2.5 (umol/kg) dose. Type of test: functional. A digest of the protocol: as §1
The subject of test [28] is Rattus norvegicus. The test can be described thus: Effect on in vivo accumulation of 5-HTP was measured in rat limbic system at 25(Micromol/kg) dose. The class given is functional. A digest of the protocol:
as §1

The test system of test [29] is Rattus norvegicus. The test is described as follows: Effect on in vivo accumulation of DOPA was measured in rat corpus striatum at 50(Micromol/kg) dose. The class given is functional. In short, it runs like this: as §1
Test [30] relates to Rattus norvegicus. The test is described as follows: Effect on in vivo accumulation of dopamine(DA) was measured in rat limbic system at 50(Micromol/kg) dose. Type of test: functional. In short, it runs like this:
as §2

Test [31] relates to Rattus norvegicus. The test is described as follows: Effect on in vivo accumulation of DOPA was measured in rat corpus striatum at 25(Micromol/kg) dose. The class given is functional. In short, it runs like this:
as §1

Test [32] has as its system Rattus norvegicus. The test can be described thus: Effect on in vivo accumulation of dopamine(DA) was measured in rat limbic system at 25(Micromol/kg) dose. Type of test: functional. A digest of the protocol:
as §2

In test [33] the test system is Rattus norvegicus. The test can be described thus: Effect on in vivo accumulation of DOPA was measured in rat limbic system at 50(Micromol/kg) dose. The class given is functional. A digest of the protocol:
as §1

Test [34] relates to Rattus norvegicus. The test can be described thus: Effect on in vivo accumulation of […] was measured in rat corpus striatum at 2.5 (umol/kg) dose. Type of test: functional. In short, it runs like this: as §1
Test [35] concerns Rattus norvegicus. The test can be described thus: Effect on in vivo accumulation of […] was measured in rat corpus striatum at 50(Micromol/kg) dose. The class given is functional. In short, it runs like this: as §1
For test [36], the system named is Rattus norvegicus. The test can be described thus: Effect on in vivo accumulation of 5-HTP was measured in rat corpus striatum at 2.5(umol/kg) dose. The class given is functional. In short, it runs like this: as §1
Test [37] relates to Rattus norvegicus. The test is described as follows: Effect on in vivo accumulation of 5-HTP was measured in rat limbic system at 2.5 (umol/kg) dose. Type of test: functional. In short, it runs like this: as §1

Broadly, the IC50 is the point on the concentration scale where inhibition reaches its midpoint.

`CCCN(CCC)[C@H]1Cc2c(O)cccc2C[C@@H]1C` (stereo in doubt; (+)-11): the Activity with Rattus norvegicus [1] is 389 ng/g; in the test with Rattus norvegicus [2], below 839 ng/g; with Rattus norvegicus [3], 400 ng/g; in the test with Rattus norvegicus [4] it was below 56.4 ng/g; with Rattus norvegicus [5], 87.3 ng/g; in the test on Rattus norvegicus [7], 959 ng/g. For the same compound, the Activity with Rattus norvegicus [8] was 1008 ng/g; in the test on Rattus norvegicus [9], 1067 ng/g; with Rattus norvegicus [10], below 89.5 ng/g; in the test with Rattus norvegicus [11] it was 5158 ng/g; in the test with Rattus norvegicus [12], below 4089 ng/g; in the test with Rattus norvegicus [13] it was 144 ng/g. Also, the IC50 in test [6] was 60.5 nM.
With `CCCN(CCC)[C@H]1Cc2c(O)cccc2C[C@@H]1C` (stereo in doubt; (-)-11), the Activity with Rattus norvegicus [14] is below 4181 ng/g; in the test with Rattus norvegicus [15], 117 ng/g; in the test with Rattus norvegicus [16], 136 ng/g; in the test on Rattus norvegicus [17], 381 ng/g; in the test on Rattus norvegicus [18], below 800 ng/g; in the test with Rattus norvegicus [19], 1039 ng/g. For the same compound, the IC50 in test [6] came out at 1680 nM.
`CCCN(CCC)[C@H]1Cc2c(O)cccc2C[C@H]1C` (stereo in doubt; (-)-15): the Activity is below 88.3 ng/g in the test with Rattus norvegicus [20]; 4751 ng/g in the test on Rattus norvegicus [21]; below 521 ng/g in the test with Rattus norvegicus [22]; below 463 ng/g in the test on Rattus norvegicus [23]; below 45.8 ng/g in the test on Rattus norvegicus [24]; 1133 ng/g with Rattus norvegicus [25]. For the same compound, the Activity in the test on Rattus norvegicus [26] is below 65.4 ng/g; with Rattus norvegicus [27], 1080 ng/g; with Rattus norvegicus [28], below 120 ng/g; with Rattus norvegicus [29] it was 1001 ng/g; with Rattus norvegicus [30], 1065 ng/g; in the test on Rattus norvegicus [31] it was 1241 ng/g. The Activity is 1094 ng/g in the test with Rattus norvegicus [32]; 396 ng/g in the test on Rattus norvegicus [33]; 4439 ng/g in the test on Rattus norvegicus [34]; 5282 ng/g in the test with Rattus norvegicus [35]; 96.6 ng/g in the test on Rattus norvegicus [36]; 163 ng/g with Rattus norvegicus [37]. This compound gave an IC50 in test [6] of 486 nM.
